We go through 62 compounds from PubChem BioAssay AID871 (The Scripps Research Institute Molecular Screening Center, 2007).

Structures are written as SMILES. The whole screen tested about 190,000 compounds, of which about 1,800 (0.95%) were called active. This excerpt belongs to a sample that is enriched for actives. Values without a mark were called inactive.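 Rule for the calls: active = activation above the screen-wide mean of compound activation plus 3 SD (cut at about 130% in these data); inactive = the rest.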

This assay in a line: IL-6 driven STAT3 reporter potentiators, primary screen, U3A cells, luciferase, luminescence, MLSCN library (AID 871).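 Note: 0% = background luminescence of wells with medium and substrate only.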 The following applies: IL-6 STAT3-luciferase reporter, at 5.6 µM, active compounds read high, 100% = signal with IL-6 EC80 alone. The method, boiled down:
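Material: STAT3-luciferase reporter U3A cells. Controls: IL-6-treated wells, 100% activation. Read-out: % activation versus median of IL-6-stimulated wells. Probe or stimulus: IL-6 stimulus at 33 ng/mL final. Timing: compound 1 h, then IL-6 6 h at 37 °C. Signal: reporter luminescence signal.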
In the case of `NC(=O)Cn1nc([N+](=O)[O-])nc1Oc1ccc(Br)cc1`, the activation (% of control) is 93.7%.

Consider `O=C(Nc1cc(C(F)(F)F)ccc1Cl)c1cc(C2CC2)on1`, for which the activation (% of control) is 150% (active).

On to `COc1cccc(-n2cc(C(=O)O)c3ccccc3c2=O)c1`, for which the activation (% of control) is 98.5%.

For the compound `Cc1ccccc1CC1(CO)CCCN(Cc2ccc3c(c2)OCCO3)C1` (configuration not stated), the activation (% of control) is 93.5%.

On to `CCOC(=O)CC(=O)CSc1nc(-c2ccccc2)cc(-c2ccc(Cl)cc2)c1C#N`, for which the activation (% of control) was 98.1%.

As to `Cc1nc(N=C(N)N)nc2c(C)cccc12`, the activation (% of control) was 168% (active).

As to `N#Cc1c(C(F)(F)F)cc(-c2ccc(Cl)cc2)nc1SCC(=O)O`, the activation (% of control) was 142% (active).

Regarding `CSCCC(Nc1nc2ccccc2s1)C(=O)O` (configuration not stated), the activation (% of control) is 99.7%.

In the case of `CCOC(=O)C1CCN(c2ncnc3c2c(-c2ccccc2)cn3-c2ccc(C)cc2)CC1`, the activation (% of control) is 102%.

For `Fc1ccc(CSc2nnc(-c3cc4c(s3)-c3ccccc3CC4)o2)cc1`, the activation (% of control) was 117%.

On to `Cn1cc(CN2CCCC(CO)C2)c(-c2ccc(Oc3ccccc3)cc2)n1` (configuration not stated), for which the activation (% of control) is 108%.

On to `CCCN(CCC)c1c([N+](=O)[O-])c(=O)oc2ccccc12`, for which the activation (% of control) was 96.6%.

For the compound `COc1cc(-c2nnn(CC(=O)NCc3ccccc3)n2)cc(OC)c1OC`, the activation (% of control) is 99.5%.

Turning to `COCc1ccc(C(=O)N2CCc3c([nH]c4ccccc34)C2c2ccccn2)s1` (configuration not stated), the activation (% of control) is 96.9%.

On to `O=C(c1cn2ccccc2n1)N1CCc2c([nH]c3ccccc23)C1c1ccccn1` (configuration not stated), for which the activation (% of control) was 105%.

For `CCCCOc1ccc(NC(=O)[C@@H]2CCCN2C(=O)C2CCN(S(=O)(=O)c3ccc(C)cc3)CC2)cc1`, the activation (% of control) was 102%.

`CCC(C)NC(=O)c1nn(C)c(=O)c2ccccc12` (configuration not stated): the activation (% of control) is 100%.

Take `CCOc1cc(NC(=S)NCCCN(C)C)c(OCC)cc1NC(=O)C1CC1`: the activation (% of control) is 99.1%.

Regarding `CCn1c(Cc2ccccc2)nnc1SCc1nc2ccccc2c(=O)[nH]1`, the activation (% of control) was 107%.

Consider `Cc1ccc(S(=O)(=O)c2ccc(Cl)cc2)cc1S(=O)(=O)NC(C(=O)O)C(C)C` (configuration not stated), for which the activation (% of control) was 102%.

In the case of `CSc1nc2sc3c(c2c(=O)[nH]1)CCc1ccccc1-3`, the activation (% of control) is 136% (active).

As to `COC(=O)c1[nH]c2ccc(Br)cc2c1NC(=O)Oc1ccccc1`, the activation (% of control) is 102%.

As for `C/C(=N/NC(=O)c1ccc(NC(=O)c2ccc(F)cc2)cc1)c1ccccc1`, the activation (% of control) was 85.3%.

Consider `Cc1c(N=Nc2ccc(N(C)C)cc2)c(=O)n(-c2ccccc2)n1C`, for which the activation (% of control) was 115%.

Take `O=C(O)c1ccccc1-c1ccccc1C(=O)Nc1nccs1`: the activation (% of control) was 101%.

With `O=C(O)CS/C(=C\c1ccc(F)cc1)c1nc2ccccc2s1`, the activation (% of control) was 136% (active).

As for `COc1ccccc1N1CCN(C(=O)c2ccc(Cl)c(S(=O)(=O)N3CCCC3)c2)CC1`, the activation (% of control) is 97%.

On to `O=C(Nc1ccccc1)Nc1nc2ccccc2s1`, for which the activation (% of control) was 100%.

Regarding `C=CCCC(=O)Nc1nc(C)c(-c2csc(Nc3ccc(Cl)cc3)n2)s1`, the activation (% of control) was 159% (active).

With `N#Cc1ccccc1NC(=O)COc1c(Br)cc(Br)c2cccnc12`, the activation (% of control) was 151% (active).

As to `COC(=O)/C(C#N)=C/c1occc1C`, the activation (% of control) is 94.2%.

As for `CSc1nc(O)c(Cc2ccccc2)c(=O)[nH]1`, the activation (% of control) was 95.3%.

On to `CCN1CCN(c2ccc(NC(=O)c3cnccn3)cc2)CC1`, for which the activation (% of control) is 100%.

For the compound `CCOc1ccc(C2c3[nH]c4ccccc4c3CCN2Cc2cn(CC)nc2C)cc1` (configuration not stated), the activation (% of control) is 140% (active).

Regarding `CCc1ccc2ncc(C(=O)c3ccccc3)c(N3CCOCC3)c2c1`, the activation (% of control) is 110%.

`Cc1nccn1CCCNC(=O)CC1C(=O)NCCN1Cc1ccc(Cl)c(F)c1` (configuration not stated): the activation (% of control) was 100%.

With `COCC(=O)Nc1cc(C(=O)OC)cc(C(=O)OC)c1`, the activation (% of control) is 97.7%.

With `O=S1(=O)CC/C(=N\Nc2ccc(F)cc2)c2ccsc21`, the activation (% of control) was 80.3%.

With `CSCCC(NC(=O)COc1ccccc1)C(=O)OCC(=O)c1cc2ccccc2o1` (configuration not stated), the activation (% of control) is 116%.

As for `CC(C)C(=O)Nc1cccc(NC(=O)c2ccc([N+](=O)[O-])cc2Cl)c1`, the activation (% of control) is 106%.

In the case of `Cc1cccnc1NC(=O)CSc1nnc(COc2ccc(C(C)C)cc2)n1C`, the activation (% of control) is 98.9%.

For `Cc1nn2c3ccccc3nc2n(C)c1=O`, the activation (% of control) is 91%.

Regarding `Cc1cc(O)c(NC(=O)c2ccc(C)c([N+](=O)[O-])c2)cc1C`, the activation (% of control) is 134% (active).

In the case of `O=C(C1CCN(C2CCN(Cc3cccc4c3OCO4)CC2)CC1)N1CCOCC1`, the activation (% of control) is 108%.

`COc1ccccc1CC(=O)Nc1ccc([N+](=O)[O-])cc1OC`: the activation (% of control) is 99.8%.

As for `O=C(N/N=C/c1ccccn1)c1ccc(S(=O)(=O)N2CCCCCC2)cc1`, the activation (% of control) is 104%.

`COc1ccc(C2C(C(C)=O)=C(O)C(=O)N2CCc2c[nH]c3ccccc23)cc1` (configuration not stated): the activation (% of control) was 108%.

Consider `COc1ccc(C=Nc2cccc3ncccc23)cc1`, for which the activation (% of control) was 109%.

In the case of `O=C(CCC(=O)NNc1nc2ccccc2c2nc(-c3ccccc3)nn12)NCCCN1CCCC1=O`, the activation (% of control) was 112%.

In the case of `Cc1nc(C)c(C(=O)Nc2ccc(C)c(F)c2)o1`, the activation (% of control) was 92.3%.

In the case of `Oc1c(C=Nc2cccc3nsnc23)ccc2ccccc12`, the activation (% of control) was 144% (active).

In the case of `Cc1c(C(=O)CN2CCOCC2)[nH]c2ccccc12`, the activation (% of control) is 121%.

Turning to `O=C(CNC1CCCCC1)NCC1(c2ccccc2)CCCC1`, the activation (% of control) is 112%.

On to `COc1ccc(/C=N/Nc2ncnc3sc4c(c23)CCCC4)cc1O`, for which the activation (% of control) was 147% (active).

With `Fc1ccc(COc2cccc(-c3n[nH]c(=S)o3)c2)cc1`, the activation (% of control) was 102%.

Turning to `CCOc1ccc2c(=O)c(-c3ccc4c(c3)OCCCO4)c(C)oc2c1`, the activation (% of control) is 98.4%.

Consider `COc1cc2c(cc1OC)CN(C(=O)c1ccc(S(=O)(=O)N3CCCCCC3)cc1)CC2`, for which the activation (% of control) was 92.7%.

In the case of `O=[N+]([O-])c1ccc(N2CCN(S(=O)(=O)c3ccc4ccccc4c3)CC2)cc1NCc1ccco1`, the activation (% of control) was 154% (active).

For `COc1ccc2c(c1)CCc1cn3ncc(C#N)c3nc1-2`, the activation (% of control) was 100%.

As for `CCCCCCCCc1c(O)nc(-n2[nH]c(C)c(CCO)c2=O)[nH]c1=O`, the activation (% of control) is 102%.

In the case of `Cc1ccc(C(=O)N/C(=C\c2ccco2)C(=O)N2CCSCC2)cc1C`, the activation (% of control) was 109%.

On to `COc1cccc2sc(Nc3nc(C)c(C(C)=O)s3)nc12`, for which the activation (% of control) was 108%.
